# Laboratory results from article PMC7729281 (Biochemistry, 2020).
# Tests used:
# h15-LOX-2 = biological target: T1, h15-LOX-2 (Homo sapiens, UniProt O15296); test: Steady-state kinetics of h15-LOX-2 with 14S-HpDHA; type: biochemical; conditions: various 14S-HpDHA concentrations
# T1 sequence (O15296 1-676): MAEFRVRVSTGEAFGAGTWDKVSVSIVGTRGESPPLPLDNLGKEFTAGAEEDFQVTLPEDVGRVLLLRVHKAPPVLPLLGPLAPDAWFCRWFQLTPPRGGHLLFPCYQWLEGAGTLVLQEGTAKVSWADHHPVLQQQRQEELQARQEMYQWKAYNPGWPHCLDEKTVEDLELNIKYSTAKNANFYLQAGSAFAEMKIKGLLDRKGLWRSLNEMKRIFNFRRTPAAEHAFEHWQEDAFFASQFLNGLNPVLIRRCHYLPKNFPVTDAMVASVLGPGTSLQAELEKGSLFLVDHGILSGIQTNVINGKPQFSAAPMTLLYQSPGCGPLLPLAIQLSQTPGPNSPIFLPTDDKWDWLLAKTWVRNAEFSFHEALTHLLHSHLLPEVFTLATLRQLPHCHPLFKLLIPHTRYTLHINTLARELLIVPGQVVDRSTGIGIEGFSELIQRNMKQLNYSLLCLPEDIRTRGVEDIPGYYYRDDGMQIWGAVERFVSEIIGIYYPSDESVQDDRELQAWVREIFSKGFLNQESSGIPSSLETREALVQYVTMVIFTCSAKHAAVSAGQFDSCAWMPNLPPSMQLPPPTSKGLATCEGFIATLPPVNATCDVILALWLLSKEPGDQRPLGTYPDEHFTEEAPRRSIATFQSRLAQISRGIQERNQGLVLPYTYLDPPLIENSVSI
# Outline: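 Reactions were run in a quartz cuvette containing 2 mL of 25 mM HEPES, pH 7.5, at room temperature, with 14S-HpDHA at various concentrations. The 14S-HpDHA stock was quantified at 234 nm in methanol (ε 27 000 M−1 cm−1). Product formation was followed by absorbance at 270 nm (ε 37 000 M−1 cm−1), with triplicate reactions.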
# human platelets = test: Collagen-stimulated platelet aggregation; type: cell-based; conditions: ≥1 μM, 10 min incubation, collagen 0.25 μg/mL
# Outline: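 Washed human platelets were isolated by serial centrifugation and resuspended in Tyrode's buffer at 3 × 10^8/mL. They were preincubated with test compound (1–10 μM) for 10 min at 37 °C, then stimulated with 0.25 μg/mL collagen while stirring at 1100 rpm. Maximum aggregation was read as the light-transmittance change, mean ± SEM of 3–5 independent experiments. Comparison versus vehicle used one-way ANOVA with Dunnett's test.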
# h15-LOX-1 = biological target: T2, h15-LOX-1 (Homo sapiens, UniProt P16050); test: Steady-state kinetics of h15-LOX-1
# T2 sequence (P16050 1-662): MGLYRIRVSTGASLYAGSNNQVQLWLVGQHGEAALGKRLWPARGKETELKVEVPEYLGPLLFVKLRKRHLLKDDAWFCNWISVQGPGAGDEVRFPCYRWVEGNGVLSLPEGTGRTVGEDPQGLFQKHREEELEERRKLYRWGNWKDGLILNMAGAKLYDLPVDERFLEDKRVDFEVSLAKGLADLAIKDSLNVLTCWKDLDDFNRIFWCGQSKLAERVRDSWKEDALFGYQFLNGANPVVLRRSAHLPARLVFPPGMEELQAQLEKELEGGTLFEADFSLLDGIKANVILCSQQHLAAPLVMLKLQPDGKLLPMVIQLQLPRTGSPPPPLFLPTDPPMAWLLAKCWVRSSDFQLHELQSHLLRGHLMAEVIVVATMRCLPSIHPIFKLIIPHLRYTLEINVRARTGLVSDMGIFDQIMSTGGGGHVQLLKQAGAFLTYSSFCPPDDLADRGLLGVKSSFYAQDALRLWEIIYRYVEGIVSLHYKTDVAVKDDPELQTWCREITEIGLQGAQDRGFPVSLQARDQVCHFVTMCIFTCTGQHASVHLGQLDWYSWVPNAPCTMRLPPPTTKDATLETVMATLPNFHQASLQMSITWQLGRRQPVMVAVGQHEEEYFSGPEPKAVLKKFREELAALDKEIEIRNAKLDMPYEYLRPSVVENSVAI
# h12-LOX = biological target: T3, h12-LOX (Homo sapiens, UniProt P18054); test: Allosteric modulation of 14S-HpDHA epoxidation by h12-LOX; type: biochemical; conditions: 14S-HpDHA titrated 1 to 50 μM, 76% at start
# T3 sequence (P18054 1-663): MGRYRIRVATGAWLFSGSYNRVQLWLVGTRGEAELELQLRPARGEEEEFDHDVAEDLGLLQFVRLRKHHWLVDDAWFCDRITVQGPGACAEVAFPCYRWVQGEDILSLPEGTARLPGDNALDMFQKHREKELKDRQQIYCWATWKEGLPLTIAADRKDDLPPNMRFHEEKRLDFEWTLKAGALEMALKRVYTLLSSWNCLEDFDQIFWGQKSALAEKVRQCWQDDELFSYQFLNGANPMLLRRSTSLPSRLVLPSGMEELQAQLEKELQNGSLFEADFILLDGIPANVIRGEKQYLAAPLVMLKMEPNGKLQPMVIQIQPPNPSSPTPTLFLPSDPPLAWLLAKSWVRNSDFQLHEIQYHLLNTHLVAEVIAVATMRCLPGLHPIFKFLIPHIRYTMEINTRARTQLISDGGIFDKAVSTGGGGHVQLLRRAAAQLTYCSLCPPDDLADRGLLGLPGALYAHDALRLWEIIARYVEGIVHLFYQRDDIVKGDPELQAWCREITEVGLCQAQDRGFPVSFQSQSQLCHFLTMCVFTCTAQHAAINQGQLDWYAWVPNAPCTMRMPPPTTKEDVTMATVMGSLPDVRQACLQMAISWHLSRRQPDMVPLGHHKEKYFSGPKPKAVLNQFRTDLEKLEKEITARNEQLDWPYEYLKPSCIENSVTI
# Outline: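 Recombinant human h15-LOX-1 (0.125 μM, 25 mM HEPES pH 7.5, 20 min) or h12-LOX (0.3 μM, pH 8.0, 1 h) reacted at room temperature with 1 μM 14S-HpDHA while oxylipin modulator was titrated (1–100 μM), or with 14S-HpDHA varied alone (1–50 μM). Products were reduced and analysed by LC-MS. Dehydration (epoxide) versus oxygenation product percentages were calculated, N = 3.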
# [1] = h15-LOX-1 + substrate, 25 mM HEPES pH 7.5, RT
smiles,measurement,setting,value
"CC/C=C\C/C=C\C[C@@H](/C=C/C=C\C/C=C\C/C=C\CCC(=O)O)OO [14S-HpDHA, 14S-hydroperoxy-4Z,7Z,10Z,12E,16Z,19Z-docosahexaenoic acid]",reaction with h15-LOX-2,h15-LOX-2,not to react
same,reduction in aggregation compared to vehicle control,human platelets,> 90%
same,kcat,h15-LOX-1; h15-LOX-1,2e+06 ± 40000 M⁻¹ s⁻¹
same,"13S,14S-epoxy-DHA biosynthetic flux","h15-LOX-1; h15-LOX-1 + 14S-HpDHA, B.F. = kcat/KM * % product",0.078
same,Km,h15-LOX-1; [1],18 ± 1 µM
same,kcat,h15-LOX-1; [1],2.0 ± 0.04 s⁻¹
same,fold difference of kcat/KM,"h15-LOX-1; h15-LOX-1, kcat/KM of enzyme with DHA set to 1 (Table 5)",−3.2
same,kcat of h15-LOX-1 greater than that of h12-LOX,h15-LOX-1; substrate 14S-HpDHA,~10 fold
same,epoxidation product at end of titration,h12-LOX,19%
